From ChEMBL document CHEMBL4024777, “Discovery of LY3104607: A Potent and Selective G Protein-Coupled Receptor 40 (GPR40) Agonist with Optimized Pharmacokinetic Properties to Support Once Daily Oral Treatment in Patients with Type 2 Diabetes Mellitus” (J Med Chem, 2018)
Calls of active or inactive are those of the source. The calls are words filed in the database; no cut-off is given here.

Columns and labels:
[1] = target: T1, Free fatty acid receptor 1 (Homo sapiens, UniProt O14842); test: Agonist activity at human PK-tagged GPR40 expressed in HEK293 cells assessed as EA-tagged beta-arrestin recruitment after 90 mins in presence of 1 % heat inactivated FBS by beta-galactosidase reporter gene assay relative to untreated control; assay type: cell-based
[2] = Protein binding in plasma (unknown origin) by equilibrium dialysis assay; assay type: ADME, cell-free; settings: read-out: PPB
[3] = target: Cytochrome P450 2D6 (Homo sapiens, UniProt P10635); test: Inhibition of human CYP2D6; assay type: ADME
[4] = target: Cytochrome P450 2C9 (Homo sapiens, UniProt P11712); test: Inhibition of human CYP2C9; assay type: ADME
[5] = AUC (0 to 24 hrs) in Sprague-Dawley rat at 10 mg/kg, po; assay type: ADME, organism-based; parameters: dose 10 mg/kg, time < 24 hr, route oral; settings: in vivo
[6] = AUC (0 to 24 hrs) in Sprague-Dawley rat at 100 mg/kg, po; assay type: ADME, organism-based; parameters: dose 100 mg/kg, time < 24 hr, route oral; settings: in vivo
[7] = Cmax in Sprague-Dawley rat at 100 mg/kg, po; assay type: ADME, organism-based; parameters: dose 100 mg/kg, route oral; settings: in vivo
[8] = Tmax in Sprague-Dawley rat at 1 mg/kg, po; assay type: ADME, organism-based; settings: in vivo
In short: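 Fasted rats given oral doses of 1 mg/kg. […] Bioavailability is calculated against the 1 mg/kg IV group.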

[9] = Tmax in Sprague-Dawley rat at 100 mg/kg, po; assay type: ADME, organism-based; settings: in vivo
[10] = Half life in Sprague-Dawley rat at 1 mg/kg, iv; assay type: ADME, organism-based; settings: in vivo
[11] = Half life in Sprague-Dawley rat at 1 mg/kg, po; assay type: ADME, organism-based; settings: in vivo
[12] = AUC (0 to 24 hrs) in Beagle dog at 3 mg/kg, po; assay type: ADME, organism-based, Canis lupus familiaris; parameters: time < 24 hr, dose 3 mg/kg, route oral; settings: in vivo
[13] = AUC (0 to 24 hrs) in Beagle dog at 30 mg/kg, po; assay type: ADME, organism-based, Canis lupus familiaris; parameters: dose 30 mg/kg, time < 24 hr, route oral; settings: in vivo
[14] = AUC (0 to 24 hrs) in Beagle dog at 100 mg/kg, po; assay type: ADME, organism-based, Canis lupus familiaris; parameters: time < 24 hr, dose 100 mg/kg, route oral; settings: in vivo
[15] = Clearance in Beagle dog at 1 mg/kg, iv; assay type: ADME, organism-based, Canis lupus familiaris; settings: in vivo
[16] = Volume of distribution at steady state in Beagle dog at 1 mg/kg, iv; assay type: ADME, organism-based, Canis lupus familiaris; settings: in vivo, read-out: Vdss
[17] = Metabolic stability in rat microsomes assessed as compound metabolized after 30 mins; assay type: ADME, Microsome; settings: read-out: Drug metabolism
In short: (§1)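 Compound incubated 30 min with liver microsomes from mouse, rat, dog or human. Percent of compound metabolized recorded, as mean (SEM, n).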

[18] = Metabolic stability in human microsomes assessed as compound metabolized after 30 mins; assay type: ADME, Microsome; settings: read-out: Drug metabolism; in short: as §1
[19] = target: Voltage-gated inwardly rectifying potassium channel KCNH2 (Homo sapiens, UniProt Q12809); test: Inhibition of human ERG at 100 uM
[20] = target: Free fatty acid receptor 1 (Rattus norvegicus) (UniProt Q8K3T4); test: Agonist activity at GPR40 in Sprague-Dawley rat islets assessed as glucose-stimulated insulin secretion levels at 3 uM in presence of 11.2 mM glucose by ELISA (reference value: 6.24 ng/ml)
[21] = target: Free fatty acid receptor 1 (Rattus norvegicus) (UniProt Q8K3T4); test: Agonist activity at GPR40 in Sprague-Dawley rat islets assessed as glucose-stimulated insulin secretion levels at 10 uM in presence of 11.2 mM glucose by ELISA (reference value: 6.24 ng/ml)
[22] = test system: Rattus norvegicus; test: Antidiabetic activity in po dosed Zucker fa/fa rat assessed as reduction in blood glucose AUC administered daily for 21 days followed by OGTT at 1 hr after compound dosing and measured 60 mins post glucose challenge by oral glucose tolerance test; assay type: functional
[23] = test system: Rattus norvegicus; test: Antidiabetic activity in po dosed Zucker fa/fa rat assessed as reduction in blood glucose AUC administered for 1 day followed by OGTT at 1 hr after compound dosing and measured 60 mins post glucose challenge by oral glucose tolerance test; assay type: functional
In short: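 Male Zucker fa/fa rats, 10 weeks old, were dosed orally at 1, 3 and 10 mg/kg. The OGTT was run 1 h after dosing with an oral glucose challenge of 2 g/kg. The glucose AUC was calculated, and a dose-response curve gave the ED90.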

[24] = target: T1, Free fatty acid receptor 1; test: Agonist activity at human GPR40 receptor expressed in HEK293 cells assessed as increase in intracellular calcium flux after 2.5 hrs measured over 3 mins in presence of 0.1% serum albumin by calcium 4 dye-based FLIPR assay; assay type: functional, cell-based
[25] = target: T2, Peroxisome proliferator-activated receptor alpha (Homo sapiens) (UniProt Q07869); test: Agonist activity at GAL4-fused human PPARalpha expressed in African green monkey CV1 cells up to 30 uM after 24 hrs by luciferase reporter gene assay; assay type: cell-based
T2 sequence (whole entry): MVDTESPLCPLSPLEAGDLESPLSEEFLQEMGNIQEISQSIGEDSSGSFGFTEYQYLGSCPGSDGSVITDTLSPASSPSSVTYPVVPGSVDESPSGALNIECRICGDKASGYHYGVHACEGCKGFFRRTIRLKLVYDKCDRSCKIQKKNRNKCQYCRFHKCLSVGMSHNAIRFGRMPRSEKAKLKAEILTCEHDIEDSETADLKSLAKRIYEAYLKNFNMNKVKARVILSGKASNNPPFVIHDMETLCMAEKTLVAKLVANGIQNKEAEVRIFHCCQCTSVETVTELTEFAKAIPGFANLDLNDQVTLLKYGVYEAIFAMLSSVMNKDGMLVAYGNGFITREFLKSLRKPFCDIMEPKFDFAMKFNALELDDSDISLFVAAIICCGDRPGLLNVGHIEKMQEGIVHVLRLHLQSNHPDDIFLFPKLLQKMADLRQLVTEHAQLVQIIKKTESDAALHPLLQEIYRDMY
In short: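 PPAR alpha, delta and gamma binding and functional activity were each tested at concentrations up to 30 µM.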

[26] = Drug metabolism in rat hepatocytes assessed as glucuronidation; assay type: ADME, cell-based, Hepatocyte
[27] = Drug metabolism in mouse hepatocytes assessed as glucuronidation; assay type: ADME, cell-based, Hepatocyte
[28] = test system: Rattus norvegicus; test: Antidiabetic activity in Zucker fa/fa rat assessed as reduction in blood glucose AUC at 1 to 10 mg/kg, po administered for 1 day followed by OGTT at 1 hr after compound dosing and measured 60 mins post glucose challenge by oral glucose tolerance test; assay type: functional, organism-based
In short: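 Male Zucker fa/fa rats, 10 weeks old, were dosed orally with 1, 3 or 10 mg/kg, alongside a reference GPR40 agonist as positive control. The OGTT was run 1 h after dosing with a 2 g/kg oral glucose load. Blood glucose was sampled at 0, 10, 20, 40 and 60 min, with the legend also listing 120 min. Glucose AUC was assessed on day 1.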

Chain of Free fatty acid receptor 1 (Rattus norvegicus) (Q8K3T4 whole entry): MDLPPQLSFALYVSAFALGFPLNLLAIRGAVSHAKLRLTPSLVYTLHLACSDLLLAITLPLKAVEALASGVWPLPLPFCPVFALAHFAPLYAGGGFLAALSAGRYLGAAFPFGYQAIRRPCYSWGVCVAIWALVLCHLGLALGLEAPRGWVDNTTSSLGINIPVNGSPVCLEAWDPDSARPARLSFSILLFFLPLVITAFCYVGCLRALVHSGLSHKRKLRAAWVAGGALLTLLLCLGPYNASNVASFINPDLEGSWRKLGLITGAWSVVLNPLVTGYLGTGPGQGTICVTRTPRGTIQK
T1 sequence (O14842 whole entry): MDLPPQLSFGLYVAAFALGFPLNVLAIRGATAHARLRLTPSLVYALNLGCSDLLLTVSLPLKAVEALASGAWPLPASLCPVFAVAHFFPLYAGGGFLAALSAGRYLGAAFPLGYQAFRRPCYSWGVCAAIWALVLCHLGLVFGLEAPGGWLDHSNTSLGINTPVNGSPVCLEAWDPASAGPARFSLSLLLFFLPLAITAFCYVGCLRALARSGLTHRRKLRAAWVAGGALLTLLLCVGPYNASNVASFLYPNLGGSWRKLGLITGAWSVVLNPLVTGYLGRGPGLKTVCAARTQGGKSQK
Chain of Cytochrome P450 2D6 (P10635 whole entry): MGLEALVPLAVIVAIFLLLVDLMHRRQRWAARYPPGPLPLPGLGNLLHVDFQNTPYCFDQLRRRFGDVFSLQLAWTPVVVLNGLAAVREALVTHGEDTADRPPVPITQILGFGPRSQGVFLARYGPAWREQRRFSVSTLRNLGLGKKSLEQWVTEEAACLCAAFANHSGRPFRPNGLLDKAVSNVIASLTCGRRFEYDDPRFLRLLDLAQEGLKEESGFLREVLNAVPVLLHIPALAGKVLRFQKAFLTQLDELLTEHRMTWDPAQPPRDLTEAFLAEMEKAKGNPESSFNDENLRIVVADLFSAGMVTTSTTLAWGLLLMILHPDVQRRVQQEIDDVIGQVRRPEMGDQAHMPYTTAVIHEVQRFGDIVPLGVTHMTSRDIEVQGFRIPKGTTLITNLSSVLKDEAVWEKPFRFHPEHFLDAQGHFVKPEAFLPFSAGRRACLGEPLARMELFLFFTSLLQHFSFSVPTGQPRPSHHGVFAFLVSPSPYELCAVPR
Chain of Voltage-gated inwardly rectifying potassium channel KCNH2 (Q12809 whole entry): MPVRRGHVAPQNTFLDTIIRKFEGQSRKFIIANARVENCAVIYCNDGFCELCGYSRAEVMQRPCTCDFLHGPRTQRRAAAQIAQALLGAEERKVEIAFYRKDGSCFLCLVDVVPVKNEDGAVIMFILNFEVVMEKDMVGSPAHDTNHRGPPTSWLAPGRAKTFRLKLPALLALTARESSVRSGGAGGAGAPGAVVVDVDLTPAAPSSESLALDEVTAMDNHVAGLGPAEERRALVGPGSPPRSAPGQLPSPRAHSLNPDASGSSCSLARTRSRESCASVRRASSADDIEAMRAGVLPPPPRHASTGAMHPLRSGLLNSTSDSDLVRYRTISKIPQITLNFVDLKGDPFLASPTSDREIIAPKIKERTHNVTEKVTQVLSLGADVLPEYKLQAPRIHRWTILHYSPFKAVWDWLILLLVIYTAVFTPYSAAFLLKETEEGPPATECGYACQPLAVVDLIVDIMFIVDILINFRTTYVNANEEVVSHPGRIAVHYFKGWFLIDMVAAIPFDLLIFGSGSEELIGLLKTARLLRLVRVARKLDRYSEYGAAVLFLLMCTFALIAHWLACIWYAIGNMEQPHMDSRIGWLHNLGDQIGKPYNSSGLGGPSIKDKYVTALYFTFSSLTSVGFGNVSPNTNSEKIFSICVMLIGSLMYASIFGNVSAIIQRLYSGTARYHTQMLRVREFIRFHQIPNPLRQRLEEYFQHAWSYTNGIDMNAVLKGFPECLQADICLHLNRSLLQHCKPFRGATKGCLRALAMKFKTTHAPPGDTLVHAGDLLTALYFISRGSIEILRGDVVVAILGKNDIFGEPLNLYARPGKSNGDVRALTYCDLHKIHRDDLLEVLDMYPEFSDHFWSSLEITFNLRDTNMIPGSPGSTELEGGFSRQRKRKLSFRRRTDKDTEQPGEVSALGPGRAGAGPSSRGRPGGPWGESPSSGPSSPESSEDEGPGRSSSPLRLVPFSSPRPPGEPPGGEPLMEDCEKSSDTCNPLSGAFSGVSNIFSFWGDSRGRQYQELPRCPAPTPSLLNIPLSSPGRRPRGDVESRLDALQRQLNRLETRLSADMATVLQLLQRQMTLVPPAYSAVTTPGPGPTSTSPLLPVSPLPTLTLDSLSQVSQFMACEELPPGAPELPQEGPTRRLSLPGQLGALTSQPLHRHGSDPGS
Chain of Cytochrome P450 2C9 (P11712 whole entry): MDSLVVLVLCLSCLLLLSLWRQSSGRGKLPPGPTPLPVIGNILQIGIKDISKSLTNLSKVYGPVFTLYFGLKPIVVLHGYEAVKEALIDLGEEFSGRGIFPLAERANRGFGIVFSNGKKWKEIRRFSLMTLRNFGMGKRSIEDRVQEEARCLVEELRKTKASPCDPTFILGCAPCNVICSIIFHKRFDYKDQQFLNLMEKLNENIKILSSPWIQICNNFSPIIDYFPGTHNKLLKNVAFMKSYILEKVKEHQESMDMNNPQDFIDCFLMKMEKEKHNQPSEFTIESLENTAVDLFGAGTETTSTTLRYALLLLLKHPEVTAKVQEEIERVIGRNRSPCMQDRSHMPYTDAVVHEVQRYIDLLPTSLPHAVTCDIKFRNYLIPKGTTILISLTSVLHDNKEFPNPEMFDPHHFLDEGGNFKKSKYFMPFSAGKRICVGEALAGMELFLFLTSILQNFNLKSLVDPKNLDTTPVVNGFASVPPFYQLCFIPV

Which %max [1] does the source give for CC#C[C@@H](CC(=O)O)c1ccc(OCc2ccc3nc(-c4c(C)cccc4C)nn3c2)cc1 here?
The %max was 124%.

What about the fraction unbound [2] of the same molecule?
The fraction unbound was < 0.01.

And the IC50 [3]?
The IC50 was > 60 µM.

What about the IC50 [4] of the same molecule?
Its IC50 is > 60 µM.

And the AUC(0-t) at 24 h [5]?
The AUC(0-t) at 24 h was 215 µg·h/mL.

What about the AUC(0-t) at 24 h [6] of the same molecule?
Its AUC(0-t) at 24 h is 2870 µg·h/mL.

And the Cmax [7]?
Its Cmax is 208 µg/mL.

What about the Tmax [8] of the same molecule?
Its Tmax is 0.25 h.

And the Tmax [9]?
The Tmax was 5.3 h.

What about the half-life [10] of the same molecule?
The half-life was 3.98 h.

And the half-life [11]?
The half-life was 4.68 h.

And the AUC(0-t) at 24 h [12]?
The AUC(0-t) at 24 h was 52.8 µg·h/mL.

And the AUC(0-t) at 24 h [13]?
The AUC(0-t) at 24 h was 120 µg·h/mL.

What about the AUC(0-t) at 24 h [14] of the same molecule?
Its AUC(0-t) at 24 h is 3320 µg·h/mL.

What about the clearance [15] of the same molecule?
The clearance was 0.601 mL/min/kg.

What about the Vd [16] of the same molecule?
The Vd was 0.27 L/kg.

What about the metabolised at 0.5 h [17] of the same molecule?
The metabolised at 0.5 h was 10%.

What about the metabolised at 0.5 h [18] of the same molecule?
Its metabolised at 0.5 h is 5%.

What about the “inhibition (INH)” value [19] of the same molecule?
The value was “Not Active”.

What about the Activity [20] of the same molecule?
Its Activity is 20.2 ng/mL.

And the Activity [21]?
Its Activity is 19.4 ng/mL.

And the ED90 [22]?
Its ED90 is 5 mg/kg.

What about the ED90 [23] of the same molecule?
The ED90 was 4.1 mg/kg.

And the Activity [24]?
Its Activity is “Active”.

What about the Activity [25] of the same molecule?
Its Activity is “inactive”.

And the Drug metabolism [26]?
The Drug metabolism was “Metabolite_Detected”.

And the Drug metabolism [27]?
Its Drug metabolism is “Metabolite_Detected”.

And the Activity [28]?
Its Activity is “Active”.
